From ChEMBL document CHEMBL3286371, “wALADin benzimidazoles differentially modulate the function of porphobilinogen synthase orthologs” (J Med Chem, 2014)
Activity calls are given as the source filed them. No cut-off for these calls is given here.

Key:
[1] = target: T1, Delta-aminolevulinic acid dehydratase (Escherichia coli (strain K12)) (UniProt P0ACB2); assay: Stimulation of Escherichia coli recombinant PBGS assessed as reduction in Mg2+-induced conversion of dimer to octamer at 8 to 2000 uM by nondenaturing PAGE analysis
T1 sequence (whole entry): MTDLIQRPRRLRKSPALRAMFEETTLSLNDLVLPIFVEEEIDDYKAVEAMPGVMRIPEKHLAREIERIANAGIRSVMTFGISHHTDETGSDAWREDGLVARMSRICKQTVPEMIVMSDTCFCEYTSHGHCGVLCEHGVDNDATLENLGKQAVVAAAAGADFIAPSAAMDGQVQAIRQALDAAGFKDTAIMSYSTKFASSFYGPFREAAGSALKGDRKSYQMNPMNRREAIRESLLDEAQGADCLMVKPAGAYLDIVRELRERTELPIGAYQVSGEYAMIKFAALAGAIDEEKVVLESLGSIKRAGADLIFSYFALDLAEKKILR
How it was run: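 EcPBGS (3 μg) preincubated 20 min at 37 °C in BTP pH 8.1 buffer with varied Mg2+, Zn2+ and wALADin1. Run on 7.5% nondenaturing PAGE; Coomassie stain plus in-gel activity with 500 μM 5-ALA and Ehrlich's reagent.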

[2] = target: Delta-aminolevulinic acid dehydratase (Pseudomonas aeruginosa (strain ATCC 15692 / PAO1 / 1C / PRS 101 / LMG12228)) (UniProt Q59643); assay: Binding affinity to Pseudomonas aeruginosa PAO1 recombinant PBGS at 100 to 500 uM by thermal shift assay
Sequence of Delta-aminolevulinic acid dehydratase (Pseudomonas aeruginosa (strain ATCC 15692 / PAO1 / 1C / PRS 101 / LMG12228)) (Q59643 whole entry): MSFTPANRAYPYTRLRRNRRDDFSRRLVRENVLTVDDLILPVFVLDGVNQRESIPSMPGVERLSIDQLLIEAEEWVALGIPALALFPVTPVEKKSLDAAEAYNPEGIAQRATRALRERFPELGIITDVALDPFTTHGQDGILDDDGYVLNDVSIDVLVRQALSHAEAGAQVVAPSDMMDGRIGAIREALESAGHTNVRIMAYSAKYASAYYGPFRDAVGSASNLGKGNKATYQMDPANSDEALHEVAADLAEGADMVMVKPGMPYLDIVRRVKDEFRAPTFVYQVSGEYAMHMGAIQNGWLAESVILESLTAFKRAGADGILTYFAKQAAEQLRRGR

[3] = target: Delta-aminolevulinic acid dehydratase (Pseudomonas aeruginosa (strain ATCC 15692 / PAO1 / 1C / PRS 101 / LMG12228)) (UniProt Q59643); assay: Stimulation of Pseudomonas aeruginosa PAO1 recombinant PBGS assessed as stabilization of octameric form at 250 uM at pH 7 to 8.5 by nondenaturing PAGE analysis in presence of Mg2+ and K+
[4] = target: T2, Delta-aminolevulinic acid dehydratase, chloroplastic (Pisum sativum) (UniProt P30124); assay: Inhibition of Pisum sativum PBGS using 10 mM 5-ALA as substrate assessed as decrease in enzyme activity at 6.25 to 100 uM in presence of MgCl2; conditions: Lathyrus oleraceus
T2 sequence (whole entry): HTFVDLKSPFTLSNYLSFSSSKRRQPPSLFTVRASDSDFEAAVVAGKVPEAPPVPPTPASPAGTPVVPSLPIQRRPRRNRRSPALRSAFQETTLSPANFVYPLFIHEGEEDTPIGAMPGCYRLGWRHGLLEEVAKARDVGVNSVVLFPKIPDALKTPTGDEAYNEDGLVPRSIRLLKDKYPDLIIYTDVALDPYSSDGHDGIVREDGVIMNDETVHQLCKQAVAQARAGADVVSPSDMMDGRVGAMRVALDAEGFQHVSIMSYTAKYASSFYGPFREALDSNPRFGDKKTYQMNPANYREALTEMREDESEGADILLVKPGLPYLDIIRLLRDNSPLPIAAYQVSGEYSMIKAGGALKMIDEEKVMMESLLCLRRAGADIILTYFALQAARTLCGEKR

[5] = target: Delta-aminolevulinic acid dehydratase (Pseudomonas aeruginosa (strain ATCC 15692 / PAO1 / 1C / PRS 101 / LMG12228), UniProt Q59643); assay: Inhibition of Pseudomonas aeruginosa PAO1 recombinant PBGS using 5-ALA as substrate
Sequence of Delta-aminolevulinic acid dehydratase (Pseudomonas aeruginosa (strain ATCC 15692 / PAO1 / 1C / PRS 101 / LMG12228), UniProt Q59643) (Q59643 whole entry): as the sequence (Q59643 whole entry) above
How it was run: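 Turnover kept at or below 30%. Porphobilinogen measured with Ehrlich's reagent. IC50 by variable-slope fit of activity normalized to DMSO control.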

[6] = Stimulation of Toxoplasma gondii recombinant PBGS using 5-ALA as substrate
How it was run: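 T. gondii PBGS, expressed from pET-21b in BL21 E. coli and purified, at 250 nM subunit in 100 mM Tris-HCl pH 8.0 with 1 mM MgCl2, 5 mM DTT and 0.2 mM 5-ALA, 20 min at 36 °C. Porphobilinogen detected with Ehrlich's reagent. Activity normalized to 6.7% DMSO control. EC50 by variable-slope agonist fit.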

[7] = target: T3, Delta-aminolevulinic acid dehydratase (Escherichia coli (strain K12), UniProt P0ACB2); assay: Stimulation of Escherichia coli recombinant PBGS using 5-ALA as substrate
T3 sequence (P0ACB2 whole entry): T1 sequence (whole entry)
How it was run: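 E. coli PBGS at 200 nM subunit in 100 mM BTP-HCl pH 8.1 with 1 mM MgCl2, 10 μM ZnCl2, 5 mM DTT and 0.2 mM 5-ALA, 10 min at 36 °C. Porphobilinogen detected with Ehrlich's reagent. Activity normalized to control with 6.7% DMSO set at 100%. EC50 by log(agonist) vs response variable-slope fit.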

[8] = target: T2, Delta-aminolevulinic acid dehydratase, chloroplastic (Pisum sativum); assay: Competitive inhibition of Pisum sativum PBGS using 5-ALA as substrate at 6.25 to 100 uM; conditions: Lathyrus oleraceus
[9] = target: Delta-aminolevulinic acid dehydratase (Pseudomonas aeruginosa (strain ATCC 15692 / PAO1 / 1C / PRS 101 / LMG12228)) (UniProt Q59643); assay: Stimulation of Pseudomonas aeruginosa PAO1 recombinant PBGS using 5 mM 5-ALA as substrate assessed as increase in Vmax at 50 to 200 uM at pH 8 by Michaelis-Menten plot analysis in presence of MgCl2
How it was run: (§1)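 Mg2+ or substrate response curves recorded with and without wALADin1; VMAX, KM and Mg2+ affinity derived from the fits.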

[10] = target: T2, Delta-aminolevulinic acid dehydratase, chloroplastic (Pisum sativum); assay: Partial competitive inhibition of Pisum sativum PBGS using 5-ALA as substrate at 6.25 to 100 uM in presence of MgCl2; conditions: Lathyrus oleraceus
[11] = target: Delta-aminolevulinic acid dehydratase (Pseudomonas aeruginosa (strain ATCC 15692 / PAO1 / 1C / PRS 101 / LMG12228)) (UniProt Q59643); assay: Inhibition of Pseudomonas aeruginosa PAO1 recombinant PBGS using 0.2 mM 5-ALA as substrate assessed as […] at 50 to 200 uM at pH 7.5 by buffer scan assay in presence of 1 mM MgCl2 and 1 to 1000 mM KCl
[12] = target: Delta-aminolevulinic acid dehydratase (Pseudomonas aeruginosa (strain ATCC 15692 / PAO1 / 1C / PRS 101 / LMG12228)) (UniProt Q59643); assay: Stimulation of Pseudomonas aeruginosa PAO1 recombinant PBGS using 5 mM 5-ALA as substrate at 50 to 200 uM at pH 8 by buffer scan assay in presence of KCl
[13] = target: Delta-aminolevulinic acid dehydratase (Pseudomonas aeruginosa (strain ATCC 15692 / PAO1 / 1C / PRS 101 / LMG12228)) (UniProt Q59643); assay: Stimulation of Pseudomonas aeruginosa PAO1 recombinant PBGS assessed as stabilization of dimeric form at 8 to 2000 uM by nondenaturing PAGE analysis in presence of Mg2+ and K+ and 5-ALA
[14] = target: Delta-aminolevulinic acid dehydratase (Pseudomonas aeruginosa (strain ATCC 15692 / PAO1 / 1C / PRS 101 / LMG12228)) (UniProt Q59643); assay: Inhibition of Pseudomonas aeruginosa PAO1 recombinant PBGS using 0.2 mM 5-ALA as substrate at 10 to 10000 uM at pH 7.5 by buffer scan assay in presence of 1 mM MgCl2
[15] = target: Delta-aminolevulinic acid dehydratase (Pseudomonas aeruginosa (strain ATCC 15692 / PAO1 / 1C / PRS 101 / LMG12228)) (UniProt Q59643); assay: Binding affinity to Pseudomonas aeruginosa PAO1 recombinant PBGS at 100 to 500 uM by thermal shift assay in presence of KCl
[16] = target: Delta-aminolevulinic acid dehydratase (Pseudomonas aeruginosa (strain ATCC 15692 / PAO1 / 1C / PRS 101 / LMG12228)) (UniProt Q59643); assay: Inhibition of Pseudomonas aeruginosa PAO1 recombinant PBGS using 0.2 mM 5-ALA as substrate at 50 to 200 uM at low pH by buffer scan assay
[17] = target: Delta-aminolevulinic acid dehydratase (Pseudomonas aeruginosa (strain ATCC 15692 / PAO1 / 1C / PRS 101 / LMG12228)) (UniProt Q59643); assay: Stimulation of Pseudomonas aeruginosa PAO1 recombinant PBGS using 5 mM 5-ALA as substrate assessed as increase in Vmax at 10 to 10000 uM at pH 8 by buffer scan assay in presence of MgCl2; how it was run: as §1
[18] = target: T2, Delta-aminolevulinic acid dehydratase, chloroplastic (Pisum sativum); assay: Inhibition of Pisum sativum PBGS using 5-ALA as substrate at 8 to 2000 uM after 30 mins by nondenaturing PAGE analysis; conditions: Lathyrus oleraceus
[19] = target: Delta-aminolevulinic acid dehydratase (Pseudomonas aeruginosa (strain ATCC 15692 / PAO1 / 1C / PRS 101 / LMG12228)) (UniProt Q59643); assay: Stimulation of Pseudomonas aeruginosa PAO1 recombinant PBGS using 5-ALA as substrate at 10 to 1000 uM at pH 8 in presence of MgCl2 and KCl

For `O=C(O)c1ccc2c(c1)nc(CCNC(=O)c1cccs1)n2Cc1cccc(C(F)(F)F)c1`, the Activity [1] was “Active”, the Activity [2] was “Active” and the Activity [3] was “Active”. The inhibition [4] was “Active”, the IC50 [5] was 79 µM and the EC50 [6] was 95 µM. The EC50 [7] was 60 µM, the inhibition [8] was “Active” and the Activity [9] was “Active”. For the same compound, the inhibition [10] was “Active”, the inhibition [11] was “inactive” and the Activity [12] was “Active”. The Activity [13] was “inactive”, the inhibition [14] was “Active” and the Activity [15] was “Active”. The inhibition [16] was “Active”, the Activity [17] was “Active” and the inhibition [18] was “Active”. The Activity [19] was “Active”.
